According to ChEMBL document CHEMBL1157718, “Characterization of non-lipid autotaxin inhibitors” (Bioorg Med Chem, 2010):
Activity calls are given as the source filed them.

Assays:
Autotaxin [1] = target: T1, Autotaxin (Homo sapiens, UniProt Q13822); experiment: Competitive-type inhibition of autotaxin-mediated FS3 hydrolysis by Michaelis-Menten analysis
Outline: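 ATX from ~10-fold concentrated serum-free conditioned medium of MDA-MB-435 cells. […] Buffer was 50 mM Tris pH 8.0 with salts and 30 µM charcoal-stripped BSA, 37 °C, fluorescence read every 2 min at ex 485/em 528. Initial rates were fitted to inhibition models, and the mechanism was assigned by lowest average percent residuals.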

[2] = target: T2, Ectonucleotide pyrophosphatase/phosphodiesterase family member 7 (Homo sapiens) (UniProt Q6UWV6); experiment: Inhibition of NPP7 expressed in human HEK293 cells at 10 uM; format: cell-based
T2 sequence (whole entry): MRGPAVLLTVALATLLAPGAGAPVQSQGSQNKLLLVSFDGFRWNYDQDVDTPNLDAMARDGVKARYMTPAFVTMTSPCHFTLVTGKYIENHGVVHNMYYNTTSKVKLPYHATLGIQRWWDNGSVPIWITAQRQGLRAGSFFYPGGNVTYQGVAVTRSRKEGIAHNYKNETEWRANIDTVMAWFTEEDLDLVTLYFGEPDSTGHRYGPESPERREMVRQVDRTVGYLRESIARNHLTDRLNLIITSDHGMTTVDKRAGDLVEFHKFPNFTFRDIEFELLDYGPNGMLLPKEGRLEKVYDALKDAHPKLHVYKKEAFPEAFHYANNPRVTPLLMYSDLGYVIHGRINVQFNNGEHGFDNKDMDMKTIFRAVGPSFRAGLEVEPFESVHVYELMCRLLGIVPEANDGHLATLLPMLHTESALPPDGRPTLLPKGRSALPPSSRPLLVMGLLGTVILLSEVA
Outline: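 Enzyme was soluble NPP7 in concentrated (10 kDa cutoff) serum-free conditioned medium from transiently transfected HEK293 cells, making up one-third of the assay volume. Substrate was pNPPC at […] in 50 mM Tris-HCl pH 8.5, 150 mM NaCl, 10 mM taurocholic acid, no EDTA, with inhibitor at 10 µM. A405 was read every 2 min and reported at 1 h, normalized to vehicle after blank subtraction. Mean ± SD of ≥3 wells.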

Autotaxin [3] = target: T1, Autotaxin
[4] = target: T3, Glycerophosphocholine cholinephosphodiesterase ENPP6 (Homo sapiens) (UniProt Q6UWR7); experiment: Inhibition of NPP6 expressed in human HEK293 cells at 10 uM; format: cell-based
T3 sequence (whole entry): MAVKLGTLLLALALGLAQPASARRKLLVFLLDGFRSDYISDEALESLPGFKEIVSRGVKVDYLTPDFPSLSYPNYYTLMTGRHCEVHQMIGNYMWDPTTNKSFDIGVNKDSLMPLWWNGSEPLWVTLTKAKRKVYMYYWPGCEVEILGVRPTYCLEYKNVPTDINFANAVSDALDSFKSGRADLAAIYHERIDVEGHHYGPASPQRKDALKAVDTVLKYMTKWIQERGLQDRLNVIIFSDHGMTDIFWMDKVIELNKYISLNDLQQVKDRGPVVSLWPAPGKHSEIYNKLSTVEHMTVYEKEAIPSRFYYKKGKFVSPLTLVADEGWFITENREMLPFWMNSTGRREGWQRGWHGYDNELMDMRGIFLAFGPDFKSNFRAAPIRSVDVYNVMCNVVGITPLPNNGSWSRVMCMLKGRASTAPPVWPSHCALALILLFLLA
Outline: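 Enzyme was soluble NPP6 in unconcentrated serum-free conditioned medium from transiently transfected HEK293 cells (48 h), making up one-third of the assay volume. Substrate was pNPPC at […] in 100 mM Tris-HCl pH 9.0, 500 mM NaCl, 0.05% Triton X-100, with inhibitor at 10 µM. A405 was read every 2 min and reported at 1 h, blank-subtracted and normalized to vehicle. Mean ± SD of ≥3 wells.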

Autotaxin [5] = target: T1, Autotaxin; experiment: Noncompetitive inhibition of autotaxin-mediated pNP-TMP hydrolysis by Michaelis-Menten analysis for enzyme-substrate complex
Outline: (§1)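 ATX from ~10-fold concentrated serum-free conditioned medium of MDA-MB-435 cells, used without further manipulation. […] Absorbance at 405 nm read every 2 min gave initial rates. Km came from zero-inhibitor data. Ki (free enzyme) and K'i (enzyme–substrate complex) were fitted by non-linear models, and the mechanism was assigned by the lowest average percent residuals.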

Autotaxin [6] = target: T1, Autotaxin; remark: listed apart in the source
Autotaxin [7] = target: T1, Autotaxin; experiment: Noncompetitive inhibition of autotaxin-mediated pNP-TMP hydrolysis by Michaelis-Menten analysis; outline: as §1
Autotaxin [8] = target: T1, Autotaxin; remark: listed apart in the source
Autotaxin [9] = target: T1, Autotaxin; remark: listed apart in the source

Ki (Autotaxin [1]) [µM] | inhibition [2] | IC50 (Autotaxin [3]) [µM] | inhibition [4] | Ki (Autotaxin [5]) [µM] | IC50 (Autotaxin [6]) [µM] | Ki (Autotaxin [7]) [µM] | Ki (Autotaxin [8]) [µM] | Ki (Autotaxin [9]) [µM] | Structure (SMILES)
1.9 | inactive | – | inactive | 6.5 | 1.2 | 6.5 | – | – | CCn1cc(C(=O)O)c(=O)c2cnc(N3CCN(C(=S)Nc4cc(Cl)cc(Cl)c4)CC3)nc21
– | inactive | 12.8 | inactive | – | – | – | 15.1 | 40.3 | O=C(O)c1cccc(NC(=O)c2ccc3c(c2)C(=O)N(c2ccc(/N=N/c4ccccc4)cc2)C3=O)c1
– | inactive | 6.8 | inactive | – | 6.8 | – | 5.8 | 32.3 | O=C(O)c1ccc(Oc2ccc(C(=O)c3ccc4c(c3)C(=O)N(c3cccc5ccccc35)C4=O)cc2)cc1

Second part, the compound before the results:

Structure (SMILES) | Ki (Autotaxin [1]) [µM] | inhibition [2] | IC50 (Autotaxin [3]) [µM] | inhibition [4] | Ki (Autotaxin [5]) [µM] | IC50 (Autotaxin [6]) [µM] | Ki (Autotaxin [7]) [µM] | Ki (Autotaxin [8]) [µM] | Ki (Autotaxin [9]) [µM]
O=C(O)c1ccc(CN2C(=O)c3ccc(C(=O)c4ccc5c(c4)C(=O)N(Cc4ccc(C(=O)O)cc4)C5=O)cc3C2=O)cc1 | 5 | inactive | 12.8 | inactive | – | – | – | – | –
CCn1c(SCC(=O)Nc2ccc(C(=O)O)cc2)nc2nc3c(cc2c1=O)CCCC3 | – | inactive | – | inactive | – | – | – | – | –
CCn1cc(C(=O)O)c(=O)c2cnc(N3CCN(C(=S)NC(=O)C4c5ccccc5Oc5ccccc54)CC3)nc21 | – | inactive | – | inactive | – | – | – | – | –
